Calls of active or inactive are those of the source. The rule behind the calls is not given here.
Assays:
Cholinesterase = Cholinesterase (Equus caballus, UniProt P81908); assay: Inhibition of equine serum BChE using butyrylthiocholine iodide as substrate preincubated for 2 mins followed by substrate addition and measured after 2 mins by Ellman's method
Outline: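 Equine serum BuChE (Type VI-S) inhibition measured by the Ellman method. IC50 is the inhibitor concentration giving 50% enzyme inactivation, reported as mean ± SEM of three experiments.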

Acetylcholinesterase = Acetylcholinesterase (Electrophorus electricus, UniProt O42275); assay: Inhibition of electric eel AChE using acetylthiocholine iodide as substrate preincubated for 2 mins followed by substrate addition and measured after 2 mins by Ellman's method
[1] = Selectivity index, ratio of IC50 for electric eel AChE to IC50 for equine serum BChE
Outline: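 Electric eel AChE (Type VI-S) and equine serum BuChE (Type VI-S) were each assayed by the Ellman method, with IC50 as mean ± SEM of three experiments. Selectivity index was calculated as IC50(AChE)/IC50(BuChE).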

[2] = biological target: Amyloid-beta precursor protein (Homo sapiens) (UniProt P05067); assay: Inhibition of self-induced human amyloid beta (1 to 42) aggregation at 25 uM after 24 hrs by thioflavin-T based fluorescence assay relative to control
Outline: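 Thioflavin T fluorescence assay of self-induced Aβ1-42 aggregation, with test compound present at 25 μM and resveratrol as the positive control. Inhibition is given in percent as mean ± SD of at least three independent experiments.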

SH-SY5Y [3] = assay: Neurotoxicity against human SH-SY5Y cells assessed as decrease in cell viability at 1 to 10 uM after 24 hrs by MTT assay; type: toxicity, cell-based
Outline: (§1)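 Cytotoxicity assay: SH-SY5Y cells were incubated with compound at 1, 2.5, 5 or 10 μM for 24 h. Viability was determined by MTT and expressed as percent of control, mean ± SD of 3 independent experiments.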

SH-SY5Y [4] = assay: Neuroprotective activity against H2O2-induced oxidative stress in human SH-SY5Y cells assessed as cell viability at 5 uM after 24 hrs by MTT assay (reference value: 57.2%); type: functional; conditions: read-out: Activity
Outline: (§2)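 SH-SY5Y cells were treated with H₂O₂ (300 μM) for 24 h, with compound (1 or 5 μM) co-treated. Viability was read by MTT and compared with H₂O₂-only and untreated controls. Data are mean ± SEM of three experiments, each run in triplicate.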

[5] = Neurotoxicity against human SH-SY5Y cells assessed as cell viability at 2.5 uM after 24 hrs by MTT assay relative to control; type: toxicity, cell-based; conditions: read-out: Activity; outline: as §1
[6] = Neurotoxicity against human SH-SY5Y cells assessed as cell viability at 10 uM after 24 hrs by MTT assay relative to control; type: toxicity, cell-based; conditions: read-out: Activity; outline: as §1
[7] = Neurotoxicity against human SH-SY5Y cells assessed as cell viability at 1 uM after 24 hrs by MTT assay relative to control; type: toxicity, cell-based; conditions: read-out: Activity; outline: as §1
SH-SY5Y [8] = assay: Neuroprotective activity against okadaic acid-induced cell death in human SH-SY5Y cells assessed as cell viability at 1 uM after 24 hrs by MTT assay (reference value: 53.1%); type: functional; conditions: read-out: Activity
SH-SY5Y [9] = assay: Neuroprotective activity against H2O2-induced oxidative stress in human SH-SY5Y cells assessed as cell viability at 1 uM after 24 hrs by MTT assay (reference value: 57.2%); type: functional; conditions: read-out: Activity; outline: as §2
[10] = Neurotoxicity against human SH-SY5Y cells assessed as cell viability at 5 uM after 24 hrs by MTT assay relative to control; type: toxicity, cell-based; conditions: read-out: Activity; outline: as §1
SH-SY5Y [11] = assay: Neuroprotective activity against amyloid beta (1 to 42)-induced neurodegeneration in human SH-SY5Y cells assessed as increase in cell viability at 1 uM after 48 hrs by MTT assay; type: functional, cell-based
Outline: (§3)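 SH-SY5Y neuroblastoma cells were exposed to Aβ1-42 (30 μM) for 48 h, with or without compound at 1 or 5 μM. Viability was measured by MTT assay against Aβ1-42-only and untreated controls. Data are mean ± SEM of three experiments, each run in triplicate.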

SH-SY5Y [12] = assay: Neuroprotective activity against okadaic acid-induced cell death in human SH-SY5Y cells assessed as increase in cell viability at 1 uM after 24 hrs by MTT assay; type: functional, cell-based
[13] = biological target: Cholinesterase (Equus caballus) (UniProt P81908); assay: Potency index, ratio of donepezil IC50 to compound IC50 for equine serum BChE
SH-SY5Y [14] = assay: Neuroprotective activity against amyloid beta (1 to 42)-induced neurodegeneration in human SH-SY5Y cells assessed as increase in cell viability at 1 to 5 uM after 48 hrs by MTT assay; type: functional, cell-based; outline: as §3

Sequence of Acetylcholinesterase (O42275 whole entry): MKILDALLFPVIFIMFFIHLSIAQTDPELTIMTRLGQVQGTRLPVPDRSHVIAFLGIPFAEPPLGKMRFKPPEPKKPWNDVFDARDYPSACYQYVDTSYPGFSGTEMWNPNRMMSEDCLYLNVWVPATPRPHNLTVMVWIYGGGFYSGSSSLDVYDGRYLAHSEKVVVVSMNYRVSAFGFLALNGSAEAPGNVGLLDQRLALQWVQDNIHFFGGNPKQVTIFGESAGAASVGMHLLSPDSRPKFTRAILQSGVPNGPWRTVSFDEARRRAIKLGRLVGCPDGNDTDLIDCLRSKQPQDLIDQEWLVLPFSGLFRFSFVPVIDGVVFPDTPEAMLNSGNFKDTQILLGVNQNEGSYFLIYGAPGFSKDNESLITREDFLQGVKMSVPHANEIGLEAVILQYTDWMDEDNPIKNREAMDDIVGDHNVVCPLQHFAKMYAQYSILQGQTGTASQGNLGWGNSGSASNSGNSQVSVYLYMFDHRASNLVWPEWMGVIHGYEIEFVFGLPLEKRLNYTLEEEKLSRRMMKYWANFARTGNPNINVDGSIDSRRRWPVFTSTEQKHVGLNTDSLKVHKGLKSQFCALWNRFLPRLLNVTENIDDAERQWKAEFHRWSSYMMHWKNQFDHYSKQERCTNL
Sequence of Cholinesterase (P81908 whole entry): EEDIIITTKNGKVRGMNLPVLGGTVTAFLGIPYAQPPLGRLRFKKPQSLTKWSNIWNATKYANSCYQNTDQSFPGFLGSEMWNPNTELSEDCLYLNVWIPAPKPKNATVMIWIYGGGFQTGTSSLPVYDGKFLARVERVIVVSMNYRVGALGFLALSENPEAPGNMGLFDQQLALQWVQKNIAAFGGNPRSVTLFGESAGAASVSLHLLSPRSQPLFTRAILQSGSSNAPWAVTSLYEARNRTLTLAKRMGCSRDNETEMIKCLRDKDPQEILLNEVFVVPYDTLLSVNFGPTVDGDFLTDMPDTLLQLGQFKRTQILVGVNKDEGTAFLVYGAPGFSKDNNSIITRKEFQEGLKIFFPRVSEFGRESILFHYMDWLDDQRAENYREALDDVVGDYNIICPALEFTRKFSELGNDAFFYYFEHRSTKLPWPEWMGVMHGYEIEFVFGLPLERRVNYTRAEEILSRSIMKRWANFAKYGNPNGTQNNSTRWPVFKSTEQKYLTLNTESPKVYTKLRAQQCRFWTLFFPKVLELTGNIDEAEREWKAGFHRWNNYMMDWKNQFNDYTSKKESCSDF
Sequence of Amyloid-beta precursor protein (Homo sapiens) (P05067 whole entry): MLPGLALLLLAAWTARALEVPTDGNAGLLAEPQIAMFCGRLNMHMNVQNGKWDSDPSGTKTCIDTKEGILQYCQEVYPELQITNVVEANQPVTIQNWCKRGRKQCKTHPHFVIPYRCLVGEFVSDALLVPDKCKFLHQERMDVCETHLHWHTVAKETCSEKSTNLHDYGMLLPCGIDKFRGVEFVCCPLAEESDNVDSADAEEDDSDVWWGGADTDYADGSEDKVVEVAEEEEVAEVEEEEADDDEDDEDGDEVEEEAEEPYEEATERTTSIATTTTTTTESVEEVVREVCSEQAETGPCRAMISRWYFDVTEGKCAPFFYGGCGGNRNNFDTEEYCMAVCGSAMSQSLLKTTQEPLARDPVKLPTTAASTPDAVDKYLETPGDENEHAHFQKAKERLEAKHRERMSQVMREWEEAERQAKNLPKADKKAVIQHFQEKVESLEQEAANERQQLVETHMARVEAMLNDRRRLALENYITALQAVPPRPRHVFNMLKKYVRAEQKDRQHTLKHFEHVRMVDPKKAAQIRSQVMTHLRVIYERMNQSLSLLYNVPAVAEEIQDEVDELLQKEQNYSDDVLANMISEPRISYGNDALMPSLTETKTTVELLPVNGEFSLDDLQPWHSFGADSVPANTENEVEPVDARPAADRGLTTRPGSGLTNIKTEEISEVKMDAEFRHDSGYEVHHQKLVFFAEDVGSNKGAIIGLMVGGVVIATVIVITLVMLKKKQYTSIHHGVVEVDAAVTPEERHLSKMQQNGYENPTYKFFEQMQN
Sequence of Cholinesterase (Equus caballus) (P81908 whole entry): as the sequence (P81908 whole entry) above

Row | Compound | IC50 (Cholinesterase; read-out: IC50) | IC50 (Acetylcholinesterase; read-out: IC50) | Ratio IC50 [1] | inhibition [2] | IC50 (Acetylcholinesterase) | IC50 (Cholinesterase) | further results
1 | COC(=O)C1Cc2c([nH]c3ccccc23)C(c2ccccc2)N1C(=O)CN(C)CCN(C)CC(=O)N1C(C(=O)OC)Cc2c([nH]c3ccccc23)C1c1ccccc1 (stereo not drawn) | 14.6 µM | 64 µM | 4.4 | 65.1% | – | – | –
2 | COC(=O)c1cc2c3ccccc3n(CCCCN(C)CCN(C)CCCCn3c4ccccc4c4cc(C(=O)OC)nc(C)c43)c2c(C)n1 | 1.5 µM | 9.6 µM | 6.4 | 65.5% | – | – | Activity (SH-SY5Y [3]): Toxic
3 | COC(=O)C1Cc2c([nH]c3ccccc23)C(C)N1C(=O)CN1CCN(CC(=O)N2C(C(=O)OC)Cc3c([nH]c4ccccc34)C2C)CC1 (stereo not drawn) | 20.9 µM | – | inactive | 50.8% | Not Active | – | –
4 | COC(=O)C1Cc2c([nH]c3ccccc23)C(C)N1C(=O)CCCN1CCN(CCCC(=O)N2C(C(=O)OC)Cc3c([nH]c4ccccc34)C2C)CC1 (stereo not drawn) | 2.8 µM | 44.2 µM | 15.8 | 85.7% | – | – | viability at 5 µM (SH-SY5Y [4]): 85.5%; viability at 24 h, 2.5 µM [5]: 99.1%; viability at 24 h, 10 µM [6]: 90.8%; viability at 24 h, 1 µM [7]: 98.6%; viability at 1 µM (SH-SY5Y [8]): 101%; viability at 1 µM (SH-SY5Y [9]): 90.4%; viability at 24 h, 5 µM [10]: 101%; Activity (SH-SY5Y [11]): Active
5 | COC(=O)C1Cc2c([nH]c3ccccc23)C(C)N1C(=O)CCN(C)CCN(C)CCC(=O)N1C(C(=O)OC)Cc2c([nH]c3ccccc23)C1C (stereo not drawn) | 1.7 µM | 18 µM | 10.6 | 82.7% | – | – | Activity (SH-SY5Y [12]): Active; viability at 5 µM (SH-SY5Y [4]): 42.1%; viability at 24 h, 2.5 µM [5]: 92.8%; viability at 24 h, 1 µM [7]: 106%; viability at 1 µM (SH-SY5Y [9]): 100%; viability at 24 h, 5 µM [10]: 92.4%; Activity (SH-SY5Y [11]): Active
6 | COC(=O)c1cc2c3ccccc3n(CCCN(C)CCN(C)CCCn3c4ccccc4c4cc(C(=O)OC)nc(C)c43)c2c(C)n1 | 15.4 µM | 99.1 µM | 6.4 | inactive | – | – | –
7 | COC(=O)c1cc2c([nH]c3ccccc32)c(-c2ccccc2)n1 | – | – | inactive | – | Not Active | Not Active | –
8 | COC(=O)c1cc2c3ccccc3n(CCCN3CCN(CCCn4c5ccccc5c5cc(C(=O)OC)nc(C)c54)CC3)c2c(C)n1 | 0.7 µM | 11.2 µM | 16 | inactive | – | – | Ratio IC50 [13]: 4; Activity (SH-SY5Y [3]): Toxic
9 | COC(=O)c1cc2c3ccccc3n(CCCCN(C)CCN(C)CCCCn3c4ccccc4c4cc(C(=O)OC)nc(-c5ccccc5)c43)c2c(-c2ccccc2)n1 | 1.8 µM | 15.7 µM | 8.7 | 71.5% | – | – | Activity (SH-SY5Y [3]): Toxic
10 | COC(=O)C1Cc2c([nH]c3ccccc23)C(c2ccccc2)N1 (stereo not drawn) | – | – | inactive | – | Not Active | Not Active | –
11 | COC(=O)c1cc2c3ccccc3n(CCCN3CCN(CCCn4c5ccccc5c5cc(C(=O)OC)nc(-c6ccccc6)c54)CC3)c2c(-c2ccccc2)n1 | – | – | inactive | – | Not Active | Not Active | –
12 | COC(=O)C1Cc2c([nH]c3ccccc23)CN1C(=O)CN1CCN(CC(=O)N2Cc3[nH]c4ccccc4c3CC2C(=O)OC)CC1 (stereo not drawn) | – | – | inactive | – | Not Active | Not Active | –
13 | COC(=O)c1cc2c3ccccc3n(CCCN(C)CCN(C)CCCn3c4ccccc4c4cc(C(=O)OC)nc(-c5ccccc5)c43)c2c(-c2ccccc2)n1 | 0.8 µM | 147 µM | 184 | 25.4% | – | – | Activity (SH-SY5Y [14]): inactive; viability at 24 h, 2.5 µM [5]: 93.2%; viability at 24 h, 1 µM [7]: 98.2%; viability at 24 h, 5 µM [10]: 93.7%
14 | COC(=O)c1cc2c3ccccc3n(CCCCN3CCN(CCCCn4c5ccccc5c5cc(C(=O)OC)nc(-c6ccccc6)c54)CC3)c2c(-c2ccccc2)n1 | – | – | inactive | – | Not Active | Not Active | –
15 | COC(=O)C1Cc2c([nH]c3ccccc23)C(C)N1C(=O)CN(C)CCN(C)CC(=O)N1C(C(=O)OC)Cc2c([nH]c3ccccc23)C1C (stereo not drawn) | 9 µM | 39.8 µM | 4.3 | 72.3% | – | – | Activity (SH-SY5Y [3]): Toxic
16 | COC(=O)C1Cc2c([nH]c3ccccc23)CN1C(=O)CCN(C)CCN(C)CCC(=O)N1Cc2[nH]c3ccccc3c2CC1C(=O)OC (stereo not drawn) | 27 µM | 25.4 µM | 0.9 | 59.2% | – | – | –
17 | COC(=O)c1cc2c([nH]c3ccccc32)c(C)n1 | – | – | inactive | – | Not Active | Not Active | –
18 | COC(=O)C1Cc2c([nH]c3ccccc23)C(c2ccccc2)N1C(=O)CCN1CCN(CCC(=O)N2C(C(=O)OC)Cc3c([nH]c4ccccc34)C2c2ccccc2)CC1 (stereo not drawn) | 5.7 µM | 488 µM | 85.6 | 41.9% | – | – | –
19 | COC(=O)c1cc2c3ccccc3n(CCCCN3CCN(CCCCn4c5ccccc5c5cc(C(=O)OC)nc(C)c54)CC3)c2c(C)n1 | 9.7 µM | 11.6 µM | 1.2 | inactive | – | – | –
20 | COC(=O)C1Cc2c([nH]c3ccccc23)CN1 (stereo not drawn) | – | – | inactive | – | Not Active | Not Active | –
21 | COC(=O)C1Cc2c([nH]c3ccccc23)C(c2ccccc2)N1C(=O)CCCN1CCN(CCCC(=O)N2C(C(=O)OC)Cc3c([nH]c4ccccc34)C2c2ccccc2)CC1 (stereo not drawn) | – | – | inactive | – | Not Active | Not Active | –
22 | COC(=O)C1Cc2c([nH]c3ccccc23)C(C)N1 (stereo not drawn) | – | – | inactive | – | Not Active | Not Active | –

Reference: ChEMBL document CHEMBL4118286, “Design, synthesis and evaluation of novel bivalent β-carboline derivatives as multifunctional agents for the treatment of Alzheimer's disease” (Bioorg Med Chem, 2018)
